Screening results as filed in PubChem.
A selection: hits, their analogues and other compounds. The true share with any hit is near 4.1%.
KCNK9 block: inhibitors of human KCNK9 two-pore domain potassium channel; HEK293 KCNK9, FluxOR thallium flux fluorescence; hits give low values; B-score at 10 µM; 310,000 compounds, 1.2% hits; AID 488922;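 active means ratio B-score over 3 SD below the library mean, with starting fluorescence within 5 SD of its mean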;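 further: negative B-score means less thallium flux so channel inhibition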
Target sequence (Q9NPC2 whole entry, looked up, the tested form may be a part): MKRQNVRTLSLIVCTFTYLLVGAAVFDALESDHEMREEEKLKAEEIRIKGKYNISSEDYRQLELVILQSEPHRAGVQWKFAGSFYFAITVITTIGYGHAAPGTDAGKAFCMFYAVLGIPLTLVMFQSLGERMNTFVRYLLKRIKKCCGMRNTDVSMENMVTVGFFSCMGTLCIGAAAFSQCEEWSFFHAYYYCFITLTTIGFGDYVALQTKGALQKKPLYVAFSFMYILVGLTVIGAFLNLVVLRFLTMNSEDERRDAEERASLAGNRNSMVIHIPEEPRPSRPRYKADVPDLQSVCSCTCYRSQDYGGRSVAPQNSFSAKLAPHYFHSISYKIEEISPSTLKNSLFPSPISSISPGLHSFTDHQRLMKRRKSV
KCNQ1 block: human KCNQ1 channel inhibition; P51787; CHO-K1 KCNQ1, FluxOR thallium flux fluorescence; hits give high values; B-score at 10 µM; 310,000 compounds, 1.3% hits;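 active means compounds whose thallium flux B-score, printed positive for inhibition, exceeds three library SD while starting fluorescence stays within three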;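 further: channel opened by potassium depolarization with thallium stimulus after 20 min compound exposure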
hERG rescue: shields human hERG channel from block by proarrhythmic agents; 310,000 compounds, 0.51% hits; activation (rescue from dofetilide block), less the hit threshold, % at 10 µM; CHO-hERG, FluxOR thallium flux, dofetilide IC70 present; Q12809;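 active means activation above the mean of controls blocked by dofetilide plus 5 SD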;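 further: thallium influx through hERG after potassium depolarization seen as dye fluorescence rise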
KCNK3 block: human KCNK3 channel inhibition, primary screen | CHO-KCNK3 thallium flux, FluxOR fluorescence; hits give low values | O14649 | B-score at 10 µM | 340,000 compounds, 0.84% hits;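 active means B-score under library mean minus 4 SD, starting fluorescence ratio at most library mean plus 5 SD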;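 further: more negative B-score means stronger inhibition of thallium flux through KCNK3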
KCNQ1 act: human KCNQ1 channel potentiation or activation. P51787. CHO-K1 KCNQ1, thallium flux FluxOR fluorescence; hits give high values. B-score at 10 µM. 310,000 compounds, 0.35% hits;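 active means fluorescence ratio B-score, a plate-corrected score, at least three library SD, with initial intensity B-score within 5 SD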
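assay system = CHO-K1 cells stably expressing KCNQ1 | medium = assay buffer, equal DMSO in all wells | timing = 37 °C overnight plating, 90-min dark dye load, 20-min compound pretreatment | measured by = kinetic FluxOR thallium fluorescence, 10-s 1-Hz baseline, 110-s post-stimulus read | measure = fluorescence change relative to baseline, converted to B score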
KCC2 mod: modulators of human KCC2 chloride dependent transport | KCC2 cells, thallium flux FluoZin-2 fluorescence | 190,000 compounds, 2.2% hits | AID 1456 | B-score of Tl+ flux slope (higher = more flux/activation; lower = inhibition) at 10 µM;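 active means thallium flux slope and its plate-corrected score both differing from the plate sample mean at a set confidence after two filtering rounds, in either direction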;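 further: slope of fluorescence scaled to starting intensity during 10 to 20 s after thallium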
KCNK9 block conf: human KCNK9 inhibitor confirmation; inhibition, % at 10 µM; 4,900 compounds, 43% hits; shares compounds with KCNK9 block; HEK293 KCNK9 cells, FluxOR thallium flux fluorescence; AID 492992;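 active means thallium signal inhibited by more than 5 SD of the compound-free buffer control wells, on both duplicate plates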;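 further: 0% = assay buffer control wells without compound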
Kir21 sel: mouse Kir2.1 off-target activity of KCNK9 modulators | shares compounds with KCNK9 block | inhibition, % at 10 µM | 4,900 compounds, 4% hits | Kir2.1 cells, FluxOR thallium flux fluorescence;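 active means thallium signal drop more than 5 SD beyond the mean of the no-compound control wells, seen in both duplicate plates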;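 further: signal is fluorescence rise after thallium addition divided by baseline fluorescence; plate controls were assay buffer only for no effect and full block by chlorpromazine control for full effect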
HEK293 Tl ctr: second check of KCNK9 modulator effects in non-induced HEK293 cells. FluxOR thallium flux. inhibition, % at 10 µM. AID 492997. 4,900 compounds, 40% hits. shares compounds with KCNK9 block;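 active means thallium signal drop beyond 5 SD of the untreated control mean, on both duplicate plates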;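 further: plate controls were buffer only IC0 wells for no effect and SID17386958 at its maximal inhibitory level for full effect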
KCNK3 inh conf: confirmation of human KCNK3 two-pore domain potassium channel inhibitors; shares compounds with KCNK3 block; CHO-KCNK3 thallium flux, FluxOR fluorescence; 0% buffer, 100% carvedilol maximal block; ratio percent of control, % at 10 µM; 2,400 compounds, 99% hits; AID 651638;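 active means ratio percent of control, averaged over triplicates, above buffer control mean plus 5 SD, cut at about 64% in these data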;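 further: ratio is the fluorescence rise from min to max over baseline after thallium stimulus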
KCNK3 uninduced: activity in cells without induced KCNK3 expression. shares compounds with KCNK3 block. non-induced KCNK3 parental cells, FluxOR thallium flux; hits give low values. thallium flux ratio (lower = more inhibition) at 10 µM. 2,400 compounds, 40% hits. AID 651747;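 active means thallium flux ratio, averaged over three wells, more than 5 SD below the buffer control mean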;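 further: host cells are CHO cells without KCNK3 induction; ratio is peak minus trough fluorescence over baseline then normalized to buffer controls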
Active calls of the source: *; i = inactive; nt = no result shown.

SMILES	KCNK9 block	KCNQ1 block	hERG rescue	KCNK3 block	KCNQ1 act	KCC2 mod	KCNK9 block conf	Kir21 sel	HEK293 Tl ctr	KCNK3 inh conf	KCNK3 uninduced
COc1ccccc1C(CCN(Cc1cccs1)C(C)=O)c1ccco1 (stereo not drawn)	-9.3*	i	-14	-13*	i	nt	40%*	i	34%*	105*	i
CCN(C(=O)CN1C(=O)COc2ccc(S(=O)(=O)N3CCCCCC3)cc21)c1cccc(C)c1	-12*	i	-11	-8.8*	i	nt	44%*	i	24%*	120*	i
CCOC(=O)c1nnc(-c2ccccc2)nc1NCc1ccc(Cl)cc1	-10*	i	-10	-9.7*	i	-1.1	38%*	i	43%*	97*	0.14*
Cc1c(Cl)cccc1-n1nnnc1-c1cccs1	-9.3*	i	-10	-11*	i	-1.3	44%*	i	32%*	108*	i
CCOC(=O)c1c(NC(=O)CSc2nnc(C)s2)sc2c1CCCCC2	-9.4*	i	-1	-9.8*	i	0.0072	37%*	i	48%*	121*	0.16*
CC1CCCN(S(=O)(=O)c2ccc(S(=O)(=O)N3CCCC3)cc2)C1 (stereo not drawn)	i	i	-11	i	i	nt	nt	nt	nt	nt	nt
NS(=O)(=O)c1ccc(NC(=S)NNC(=O)c2ccc(Br)o2)cc1	i	i	-7	i	i	nt	nt	nt	nt	nt	nt
CCCCCCCC(=O)NNC(=O)c1c(O)c2ccccc2n(CCC)c1=O	i	i	-7	i	i	nt	i	i	i	nt	nt
O=C(NCCc1ccc(F)cc1)C(=O)NCC1CCCN1S(=O)(=O)c1cccs1 (stereo not drawn)	i	i	-20	i	i	nt	nt	nt	nt	nt	nt
NC(=O)CC1C(=O)N(c2ccccc2)C(=S)N1NC(=O)c1ccccc1 (stereo not drawn)	i	i	-2	i	i	nt	nt	nt	nt	nt	nt
COc1cccc(OCCn2cc(C(=O)c3ccco3)c3ccccc32)c1	-15*	i	-18	-12*	i	-0.18	52%*	i	i	119*	0.14*
COc1ccccc1C(=O)NC(=O)Nc1c(C)cc(C)cc1C	i	i	-8	i	i	nt	nt	nt	nt	nt	nt
CC(=O)c1c(C)[nH]c(C(=O)OCc2nnc(-c3ccc([N+](=O)[O-])cc3)o2)c1C	nt	nt	nt	i	nt	nt	nt	nt	nt	nt	nt
CCCOc1ccccc1Cn1c(=O)oc2ccc(C)cc21	-10*	i	-18	-8.7*	16*	-1.5	52%*	i	46%*	115*	i
COc1ccc(NC2CCCN(C(=O)CCOc3ccccc3)C2)cc1 (stereo not drawn)	i	i	-8	i	i	nt	i	i	i	nt	nt
CC(C)(C)n1nnnc1C(c1cccs1)N1CCCC2(CCCCC2)C1 (stereo not drawn)	-17*	i	-5	-9.1*	i	-0.75	40%*	i	40%*	125*	0.13*
COCc1cc(=O)[nH]c(N2CCN(Cc3ccc4c(c3)OCO4)CC2)n1	i	i	-2	i	i	nt	nt	nt	nt	nt	nt
O=C(NC1CCCCC1)C(c1ccco1)N(C(=O)c1csnn1)c1cccc(Cl)c1 (stereo not drawn)	i	i	-14	i	i	nt	nt	nt	nt	nt	nt
Cc1cc(-c2ccc(C(C)C)c(S(=O)(=O)N3CCC(C)CC3)c2)on1	-17*	15*	-6	-17*	i	nt	66%*	i	53%*	75*	i
